Screening results: PubChem, Sanford-Burnham Center for Chemical Genomics
bIAP inh: bovine intestinal alkaline phosphatase inhibitors, primary screen, selectivity assay for TNAP inhibitor project, biochemical, bovine IAP, CDP-star luminescence; AID 1019, 2008; purified bovine IAP, 30 min; inhibition, % at 20 µM; alkaline phosphatase, intestinal [Bos taurus]; 190,000 tested, under 10 active;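 active means over 50% inhibition of intestinal alkaline phosphatase at 20 µM in the single-dose screen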
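System: purified bovine intestinal alkaline phosphatase (IAP) enzyme; Input: IAP diluted 1/65,000,000 in the well; Measured by: CDP-star luminescence signal; Compound dosing: 20 µM single dose; Incubation: 30 min reaction at room temperature.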
mIAP activ: activators of mouse IAP, primary screen, biochemical, luminescence, uHTS; muIAP, CDP-Star luminescence, 30 min; hits give high values; 1 = vehicle-only enzyme signal, 0 = enzyme-free wells; hit rate 0.24% among 330,000; activation factor at 10 µM; AID 2805, 2010;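 active means activation factor of at least 2 at 20 µM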
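Assay system: mouse IAP enzyme / Compound: DMSO-dissolved test compounds / Timing: 30 min, room temperature / Measured by: luminescence from enzymatic CDP-Star hydrolysis / Control set: DMSO-only wells, enzyme-free buffer wells as negative control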
hIAP act: human IAP activators, primary screen, biochemical, luminescence, uHTS | Intestinal-type alkaline phosphatase (Homo sapiens), P09923 | purified human IAP, CDP-Star luminescence, 30 min; hits give high values; 1 = vehicle-only enzyme, 0 = enzyme-free background | activation factor at 10 µM | hit rate 0.16% among 330,000 | AID 2524, 2010;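 active means activation factor of the enzyme at least 2-fold when tested at 20 µM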
Target sequence (P09923 whole entry, looked up): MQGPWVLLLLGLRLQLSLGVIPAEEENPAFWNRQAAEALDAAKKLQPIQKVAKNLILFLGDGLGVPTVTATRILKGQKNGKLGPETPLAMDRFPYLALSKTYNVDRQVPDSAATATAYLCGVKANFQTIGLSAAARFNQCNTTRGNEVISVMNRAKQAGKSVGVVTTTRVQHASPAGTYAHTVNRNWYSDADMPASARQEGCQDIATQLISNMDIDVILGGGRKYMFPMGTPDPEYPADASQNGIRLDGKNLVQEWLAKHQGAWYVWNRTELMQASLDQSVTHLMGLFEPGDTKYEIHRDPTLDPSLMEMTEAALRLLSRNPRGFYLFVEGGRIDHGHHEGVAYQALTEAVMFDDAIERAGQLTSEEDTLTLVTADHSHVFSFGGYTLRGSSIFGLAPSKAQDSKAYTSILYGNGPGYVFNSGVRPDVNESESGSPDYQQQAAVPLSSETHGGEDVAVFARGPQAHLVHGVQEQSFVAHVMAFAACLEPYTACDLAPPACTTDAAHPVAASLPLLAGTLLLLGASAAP
mIAP inh: inhibitors of mouse IAP, primary screen, biochemical, luminescence, uHTS | purified mouse IAP, CDP-Star luminescence, 30 min | inhibition, % at 10 µM | hit rate 0.2% among 330,000;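 active means inhibition of at least 40% at 10 µM in the primary screen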;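 further: plate controls were DMSO with enzyme for no effect and no enzyme wells for full effect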
bIAP activator: bovine intestinal alkaline phosphatase activators, primary screen, biochemical, bovine IAP, CDP-star luminescence. activation factor at 20 µM. hit rate 0.17% among 200,000. AID 1016, 2008. purified bovine IAP, 30 min; hits give high values; fold of DMSO-control signal, blank-subtracted;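 active means activation factor of 2 or more at 20 µM, a signal rise over negative controls twice the positive control's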
hIAP inh: human IAP inhibitors, primary screen, biochemical, luminescence, uHTS; Intestinal-type alkaline phosphatase (Homo sapiens), P09923; purified IAP, CDP-Star luminescence, 30 min; inhibition, % at 10 µM; hit rate 0.12% among 330,000; AID 2544, 2010;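 active means inhibition reaching a set limit with compound at 10 µM in the primary screen, cut at about 35% in these data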;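 further: plate controls were DMSO wells with enzyme for no effect and no-enzyme buffer wells for full effect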
hIAP act confirm: human IAP activators, confirmation, biochemical, luminescence, single concentration, uHTS hits | hit rate 10% among 880 | purified IAP, CDP-Star luminescence, 30 min; hits give low values | shares compounds with hIAP act | AID 434926, 2010 | activation (%Activity, negative = activation), % at 8.3 µM;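 active means at least twofold enzyme activation in any of six single-dose repeats, which the averaged readout prints as negative percent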
* hit, by the source's call; x = no result shown. A selection: hits, their analogues and other compounds. The true share with any hit is near 0.77%.

SMILES	bIAP inh	mIAP activ	hIAP act	mIAP inh	bIAP activator	hIAP inh	hIAP act confirm
C/C(CC(=O)Nc1ccc(F)cc1F)=N\NC(=O)C(=O)N1CCCCC1	x	0.97	1.2	3	x	-25	x
CC1CN(Cc2ccccc2)c2nc3c(c(=O)n(CC(N)=O)c(=O)n3C)n2C1 (centres undefined)	x	0.95	0.61	5	x	39*	-37
COc1ccc(NC(=S)NCc2cccn2C)cc1	-3	0.99	1	1	1	-4	x
O=C(CC(c1ccccc1)c1ccccc1)Nc1ncn[nH]1	-231	1.4	2.5*	-40	3.3*	-146	-7
COc1cccc(NC(=O)Nc2cc(C)ccc2OC)c1	2	1.3	0.75	-26	1	25	x
CC(C)(C)OC(=O)N1CCC(NC(=O)c2[nH]cnc2C(=O)Nc2ccon2)CC1	x	0.83	2.7*	17	x	-174	37
C=CCN1C(=O)/C(=C/C=C2/N(CC)c3ccc(S(=O)(=O)N(C)C)cc3N2CC)SC1=S	14	0.73	0.64	27	0.9	36*	0
COc1ccc(C(=O)COC(=O)CNC(=O)c2ccccc2)cc1F	x	1.1	1.1	-13	x	-12	x
Cc1ccccc1S(=O)(=O)NNC(=O)C(=O)NNc1ccccn1	-49	0.91	3.1*	9	1.5	-210	1
O=C(NCc1cccs1)C(=O)c1cn(CC(=O)N2CCOCC2)c2ccccc12	-12	0.94	1	6	1.1	-1	x
O=C(COc1ccccc1Cl)N1CCN(c2ccc([N+](=O)[O-])c(N3CCCCC3)c2)CC1	17	0.85	2.1*	15	0.8	-106	-61*
CCN1CCN(CCCNC(=O)c2ccccc2NC(=O)C2=C(C)OCCS2)CC1	x	1	1	-3	x	-5	x
CN(C)c1ccc(/C=C2\C(=N)N3N=C(CC(=O)N4CCCCC4)SC3=NC2=O)cc1	x	0.72	0.63	28	x	37*	7
COc1ccc(S(=O)(=O)N(C)C[C@H]2Oc3ccc(NC(=O)Nc4ccc(C(F)(F)F)cc4)cc3C(=O)N([C@H](C)CO)C[C@@H]2C)cc1	x	1.4	1.1	-39	x	-14	x
Cc1cc(NC(=O)Nc2cccc(Cl)c2)n(-c2ccccn2)n1	x	1.7	1.2	-68	x	-17	x
CCCCc1ccc(NC(=O)CSc2nc3ncccc3[nH]2)cc1	x	0.82	2.1*	18	x	-115	25
O=C(NCCN1CCOCC1)N1CCOCC1	13	0.91	0.85	9	0.9	15	x
S=C(Nc1ccc(Cl)cc1)NC1CC2CCCC(C1)N2C1CCCC1 (centres undefined)	-50	2	0.91	-96	1.5	9	x
CCOc1ccc(CN2CCC(n3nccc3NC(=O)CCCc3ccccc3)CC2)cc1	x	2.2*	3.2*	-120	x	-217	1
O=C(CNC(=S)N(CCCN1CCOCC1)Cc1cccs1)NCc1ccc(Cl)cc1	x	1.1	2.9*	-8	x	-186	-51
CC1CC(C)CN(C(=O)COC(=O)c2nn(C)c(=O)c3ccccc23)C1 (centres undefined)	x	0.85	1	15	x	0	x
Cc1[nH]ccc(=O)c1Oc1ncc(C(F)(F)F)cc1Cl	-1	1	0.99	0	1	1	x
O=C1/C(=C\c2ccc(O)cc2)SC(=S)N1Cc1ccccc1	x	0.78	0.63	22	x	37*	2
CCn1cc(C(=O)NCCCOC)c(=O)c2cc(S(=O)(=O)N3CCCC3)ccc21	x	0.98	0.61	2	x	39*	-23
O=C(Cn1nnc2ccccc2c1=O)NCCc1ccc(Cl)cc1Cl	14	0.91	0.63	9	0.9	37*	8
SMILES	bIAP inh	mIAP activ	hIAP act	mIAP inh	bIAP activator	hIAP inh	hIAP act confirm
O=C1c2[nH]nc(-c3ccccc3O)c2C(c2cccc(Cl)c2)N1Cc1ccco1 (centres undefined)	-39	0.98	2.3*	2	1.4	-128	4
Cn1cnc(S(=O)(=O)Nc2ccc(Cl)c(C(F)(F)F)c2)c1	x	0.9	1.1	10	x	-6	x
Cc1cc(OCC(=O)N2CCN(c3ccccc3)CC2)c2c(C)cc(=O)oc2c1	x	0.93	0.61	7	x	39*	3
COc1ccc(O)c(/C=N/NC(=O)c2cccc(N3CCCC3=O)c2)c1	x	1.1	2*	-10	x	-105	-1
O=C(NCCCc1ccccc1)c1ccc(CS(=O)Cc2ccc(Cl)cc2)o1 (centres undefined)	x	0.94	0.61	6	x	39*	-22
Cc1ccc(NC(=O)c2nc[nH]c2C(=O)N2CCN(c3ccccc3)CC2)cc1	x	0.9	1.1	10	x	-15	x
Nc1ccc(-c2nnn(CC(=O)N3CCCCC3)n2)cc1	x	0.99	1.1	1	x	-12	x
Cc1cc([N+](=O)[O-])nn1CC(=O)NNC(=S)Nc1ccc(F)cc1	-24	0.99	2.1*	1	1.2	-111	6
N#C/C(=C/c1ccc(O)c(O)c1)c1nc2ccccc2[nH]1	x	0.64	0.42	36	x	58*	4
CC1CCCN(C(=O)C2CCN(S(=O)(=O)c3cccc4nsnc34)CC2)C1 (centres undefined)	x	0.94	0.51	6	x	49*	-4
COC(=O)CSc1nc2cc3c(cc2cc1C)OCO3	13	0.94	0.98	6	0.9	2	x
O=C(Nc1cc(S(=O)(=O)N2CCOCC2)ccc1Cl)C1CCC1	x	1	0.92	-2	x	8	x
COC(=O)c1ccc(N2NC(=O)/C(=C/c3cc(OC)c(O)c(OC)c3)C2=O)cc1	x	0.87	0.63	13	x	37*	-48
Cc1cccc(NC(=S)NCC(c2ccccc2)N(C)C)c1 (centres undefined)	17	1.1	1	-9	0.8	-3	x
Cc1nc2c3cnn(-c4ccccc4)c3ncn2n1	14	1	0.27	-1	0.9	73*	4
COc1ccc(S(=O)(=O)N2CCC(Cc3ccccc3)CC2)cc1NC(C)=O	x	1.1	1.1	-6	x	-8	x
COC(=O)CN=Cc1c(O)n(-c2ccc(Cl)cn2)c(=O)c2ccccc12	-6	1	1	-3	1.1	-4	x
Cc1ccc(CN2CCC(C(=O)Nc3cccc(-c4cccc(F)c4)c3)CC2)o1	x	2.4*	2.2*	-142	x	-122	2
Nc1nc(CN2CCN(Cc3ccc4c(c3)OCO4)CC2)nc(Nc2ccccc2)n1	-5	1	2*	-1	1.1	-102	-1
O=c1c2ccccc2nc(N/N=C/c2c(O)ccc3ccccc23)n1O	-17	0.88	2*	12	1.2	-103	-54*
